Data published in ChEMBL document CHEMBL1153534, “Design and synthesis of androgen receptor antagonists with bulky side chains for overcoming antiandrogen resistance” (J Med Chem, 2009).
Residue numbers refer to the chain shown, from its start. Calls of active or inactive are those of the source. The calls are words filed in the database; no cut-off is given here.

Experiments:
[1] = system: T1, Androgen receptor (Homo sapiens), P10275 [W742C]; assay: Activity in human PC3 cells expressing androgen receptor W741C mutant assessed as ARE-dependent transactivation at 0.1 uM after 24 hrs by luciferase reporter gene assay in absence of DHT; format: cell-based; details: PC-3
T1 sequence (whole entry): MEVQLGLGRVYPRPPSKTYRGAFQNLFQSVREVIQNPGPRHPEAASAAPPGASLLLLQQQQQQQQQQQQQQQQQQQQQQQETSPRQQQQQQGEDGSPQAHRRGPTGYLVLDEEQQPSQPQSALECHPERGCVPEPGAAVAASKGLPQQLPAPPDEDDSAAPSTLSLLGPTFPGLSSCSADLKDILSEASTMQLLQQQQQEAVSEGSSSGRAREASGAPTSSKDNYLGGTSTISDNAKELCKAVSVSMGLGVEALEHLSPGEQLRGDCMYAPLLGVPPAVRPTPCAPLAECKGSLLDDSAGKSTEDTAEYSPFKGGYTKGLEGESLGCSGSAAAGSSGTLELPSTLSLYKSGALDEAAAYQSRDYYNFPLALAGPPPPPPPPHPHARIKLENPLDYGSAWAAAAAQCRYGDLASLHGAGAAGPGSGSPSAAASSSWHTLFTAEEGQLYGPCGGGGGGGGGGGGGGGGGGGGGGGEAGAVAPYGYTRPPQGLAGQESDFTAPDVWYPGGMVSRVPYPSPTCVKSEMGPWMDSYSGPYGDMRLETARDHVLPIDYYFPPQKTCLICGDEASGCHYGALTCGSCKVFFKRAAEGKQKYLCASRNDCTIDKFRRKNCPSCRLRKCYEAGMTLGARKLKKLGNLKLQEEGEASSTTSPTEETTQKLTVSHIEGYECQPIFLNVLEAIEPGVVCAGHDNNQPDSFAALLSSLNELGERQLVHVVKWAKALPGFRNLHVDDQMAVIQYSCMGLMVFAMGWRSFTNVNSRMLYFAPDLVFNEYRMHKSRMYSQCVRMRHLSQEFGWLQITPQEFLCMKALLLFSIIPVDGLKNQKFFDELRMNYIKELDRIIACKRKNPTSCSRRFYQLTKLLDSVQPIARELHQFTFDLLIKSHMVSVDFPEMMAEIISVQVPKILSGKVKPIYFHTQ
In short: (§1)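 PC-3 cells, which lack endogenous AR, transiently transfected with plasmids expressing human AR (WT, T877A, W741C or H874Y) plus an ARE-driven MMTV-luc reporter. Cells were treated with or without 0.1 nM DHT. Firefly luciferase was standardized to a Renilla control and normalized to the 0.1 nM DHT signal. Mean ± sd.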

[2] = system: Androgen receptor (Homo sapiens), P10275 [T878A]; assay: Activity in human PC3 cells expressing androgen receptor T877A mutant assessed as ARE-dependent transactivation at 0.1 uM after 24 hrs by luciferase reporter gene assay in absence of DHT; format: cell-based; details: PC-3; in short: as §1
Sequence of Androgen receptor (Homo sapiens), P10275 [T878A] (P10275 whole entry T878A): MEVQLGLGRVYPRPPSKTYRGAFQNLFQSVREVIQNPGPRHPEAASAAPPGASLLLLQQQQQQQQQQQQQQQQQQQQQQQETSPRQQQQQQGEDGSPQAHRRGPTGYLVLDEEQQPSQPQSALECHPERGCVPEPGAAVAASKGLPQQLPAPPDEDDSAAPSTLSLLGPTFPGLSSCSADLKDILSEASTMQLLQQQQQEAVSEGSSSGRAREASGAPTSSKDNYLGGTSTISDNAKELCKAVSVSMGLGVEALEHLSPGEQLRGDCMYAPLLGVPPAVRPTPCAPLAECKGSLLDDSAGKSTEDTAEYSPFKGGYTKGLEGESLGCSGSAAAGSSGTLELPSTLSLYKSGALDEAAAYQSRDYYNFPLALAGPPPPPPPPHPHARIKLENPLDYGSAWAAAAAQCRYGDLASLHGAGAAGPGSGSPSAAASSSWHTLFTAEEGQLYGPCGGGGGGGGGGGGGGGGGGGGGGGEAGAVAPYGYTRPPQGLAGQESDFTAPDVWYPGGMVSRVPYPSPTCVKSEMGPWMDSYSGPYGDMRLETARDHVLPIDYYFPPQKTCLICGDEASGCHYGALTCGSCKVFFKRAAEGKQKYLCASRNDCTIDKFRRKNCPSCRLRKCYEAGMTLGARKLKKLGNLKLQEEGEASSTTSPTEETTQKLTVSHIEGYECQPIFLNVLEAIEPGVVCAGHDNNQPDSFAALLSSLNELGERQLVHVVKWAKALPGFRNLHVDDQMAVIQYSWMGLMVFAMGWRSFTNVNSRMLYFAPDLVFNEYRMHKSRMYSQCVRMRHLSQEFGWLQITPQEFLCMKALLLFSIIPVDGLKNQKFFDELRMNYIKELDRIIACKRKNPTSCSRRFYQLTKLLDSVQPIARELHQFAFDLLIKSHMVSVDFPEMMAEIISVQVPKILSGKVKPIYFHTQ

CWR22R = assay: Cytotoxicity against human 22Rv1 cells after 72 hrs by MTT assay; format: functional, cell-based; details: 22Rv1, 72 h
LNCaP [3] = assay: Cytotoxicity against human LNCAP cells after 72 hrs by MTT assay; format: functional, cell-based
[4] = Cytotoxicity against human MDA PCa 2b cells after 72 hrs by MTT assay; format: functional, cell-based
LNCaP [5] = assay: Suppression of DHT-stimulated growth of human LNCAP cells after 72 hrs; format: functional, cell-based
PC-3 [6] = assay: Suppression of DHT-stimulated growth of human PC3 cells after 72 hrs with increasing concentration of DHT; format: functional, cell-based
[7] = Cytotoxicity against human C4-2B cells after 72 hrs by MTT assay; format: functional, cell-based; details: LNCaP C4-2B
[8] = target: T2, Androgen receptor (Homo sapiens) (UniProt P10275); assay: Activity in human PC3 cells expressing wild-type androgen receptor assessed as ARE-dependent transactivation at 1 uM after 24 hrs by luciferase reporter gene assay in absence of DHT; format: cell-based; details: PC-3; in short: as §1
T2 sequence (whole entry): T1 sequence (whole entry) with C742W

PC-3 [9] = assay: Activity in human PC3 cells expressing androgen receptor H874Y mutant assessed as ARE-dependent transactivation at 0.1 uM after 24 hrs by luciferase reporter gene assay in absence of DHT; format: cell-based; in short: as §1
PC-3 [10] = assay: Antiandrogenic activity in human PC3 cells expressing androgen receptor H874Y mutant assessed as inhibition of DHT-induced ARE-dependent transactivation at 1 uM after 24 hrs by luciferase reporter gene assay; format: cell-based; in short: as §1
PC-3 [11] = assay: Antiandrogenic activity in human PC3 cells expressing androgen receptor W741C mutant assessed as inhibition of DHT-induced ARE-dependent transactivation at 1 uM after 24 hrs by luciferase reporter gene assay; format: cell-based; in short: as §1

Activity [1]: inactive
Activity [2]: inactive
Activity [8]: inactive
SMILES: COc1cc(/C=C(\C(=O)/C=C/C2=C(C)CCCC2(C)C)C(=O)/C=C/c2ccc(O)c(OC)c2)ccc1O
IC50 (CWR22R): 2200 nM
IC50 (LNCaP [3]): 1300 nM
IC50 [4]: 2500 nM
Activity (LNCaP [5]): Dose-dependent effect
Activity (PC-3 [6]): Active
IC50 [7]: 1600 nM
Activity (PC-3 [9]): inactive
Activity (PC-3 [10]): Active
Activity (PC-3 [11]): Active
